Laboratory results from article PMC7394584 (OncoTargets and therapy, 2020).
Each block holds one molecule with its values, some of them ahead of it.

Legend:
[1] = test system: MHCC97-H cells' subcutaneous tumor; assay: Nude mice subcutaneous tumor model; format: in vivo; settings: oral; for Tumor Volumes IC50 Values, Solvent control / Tumor Weights IC50 Values, Solvent control / Tumor Volumes IC50 Values, Compound 4 / Tumor Weights IC50 Values, Compound 4: every 2 days, 30 days; for Tumor Volumes IC50 Values, Solvent control / Tumor Weights IC50 Values, Solvent control: agent alone; for Tumor Volumes IC50 Values, Compound 4 / Tumor Weights IC50 Values, Compound 4: agent combined with compound 4 (1 mg/kg)
Summary of the method: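 MHCC97-H cells injected subcutaneously into 4–5-week-old nude mice. Dosing started 4–5 days later as oral liquids formulated with PEG and Tween 80, given orally every 2 days (15 doses over 30 days). Test compound at 1 mg/kg; sorafenib at 0.5 or 2 mg/kg. Tumours then excised. Volume = length × width²/2; weight measured on a balance. Inhibitory rates calculated from volume and weight.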

[2] = test system: phospho-p70S6K (Thr389); assay: Western blot, phosphorylation of P70S6K1; format: cell-based, human; settings: MHCC97-H cells; for phosphorylation of P70S6K1 (Western blot): 1 μmol/L
[3] = test system: phospho-AKT; assay: Western blot, phosphorylation of AKT; format: cell-based, human; settings: MHCC97-H cells; for phosphorylation of AKT (Western blot): 1 μmol/L
Summary of the method: (§1)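 MHCC97-H cells (5 × 10^6 per 75T flask) pretreated 12 h with solvent, test compound or reference pathway inhibitors, each at 1 μmol/L, then incubated 24 h. RIPA lysates quantified by BCA; 40 μg protein run on 10–12% SDS-PAGE. Blocking in 5% skim milk/TBS-0.1% Tween-20; rabbit primary antibodies (1:1000, 4°C) against phospho-p70S6K Thr389, phospho-AKT Ser473/Thr308, phospho-ERK and total proteins; β-actin loading control.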

[4] = test system: phospho-ERK; assay: Western blot, phosphorylation of ERK; format: cell-based, human; settings: MHCC97-H cells, 1 μmol/L
Summary of the method: as §1

[5] = test system: MHCC97-H cells; assay: MTT cell-survival examination; format: cell-based; settings: compound 4 at 0.03 μmol/L (30 nmol/L)
Summary of the method: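 MHCC97-H seeded at 5 × 10^3 cells/well in DMEM + 10% FBS, 37°C, 5% CO2, 24 h. MTT read at OD 490 nm; inhibition = (control − treated)/control × 100%; IC50 calculated from inhibitory rates.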

[6] = test system: advanced HCC patients; assay: Clinical outcome of sorafenib treatment by mTOR mRNA expression; format: in vivo, human; settings: sorafenib-treated advanced HCC patients
[7] = stated in introduction, no reference given; cited from earlier work

Tumor Volumes IC50 Values, Solvent control [1]: 1.70 ± 0.54 mg/kg
Tumor Weights IC50 Values, Solvent control [1]: 1.60 ± 0.71 mg/kg
Tumor Volumes IC50 Values, Compound 4 [1]: 0.44 ± 0.23 mg/kg
Tumor Weights IC50 Values, Compound 4 [1]: 0.42 ± 0.07 mg/kg
Structure (SMILES): COc1cc2c(Oc3ccc4[nH]c(C)cc4c3F)ccnc2cc1OCC1(N)CC1 [Anlotinib]

Tumor Volumes IC50 Values, Solvent control [1]: 1.95 ± 0.55 mg/kg
Tumor Weights IC50 Values, Solvent control [1]: 1.65 ± 0.09 mg/kg
Tumor Volumes IC50 Values, Compound 4 [1]: 0.53 ± 0.20 mg/kg
Tumor Weights IC50 Values, Compound 4 [1]: 0.59 ± 0.07 mg/kg
Structure (SMILES): N#CC1(c2ccc(NC(=O)c3cccnc3NCc3ccncc3)cc2)CCCC1 [Apatinib]

Structure (SMILES): C[C@@H]1CCN(C(=O)CC#N)C[C@@H]1N(C)c1ncnc2[nH]ccc12 [CP690550]
phosphorylation of P70S6K1 (Western blot) [2]: does not affect
phosphorylation of AKT (Western blot) [3]: does not affect
ERK phosphorylation (Western blot) [4]: does not affect

Structure (SMILES): CC(C)(C)OC(=O)Nc1ccc(-c2nc(N3CCOCC3)c3ncn(CCC4OCCO4)c3n2)cc1 [Compound 4, tert-butyl (4-(9-(2-(1,3-dioxolan-2-yl)ethyl)-6-morpholino-9H-purin-2-yl)phenyl)carbamate]
cytotoxicity on MHCC97-H cells [5]: no obvious cytotoxicity
inhibitory activity on mTORC1 (phospho-p70S6K1, Western blot) [2]: definite inhibitory effect
phosphorylation of P70S6K1 (Western blot) [2]: only inhibited the phosphorylation of P70S6K1
inhibition of activation of mTOR kinase (phosphorylation of P70S6K1) in cells ([2]; compound 4 at 0.03 μmol/L (30 nmol/L)): significantly inhibited the activation of mTOR
inhibitory activity on mTORC2 (phospho-AKT SER473, Western blot) [3]: weaker than that on mTORC1
phosphorylation of AKT (Western blot) [3]: did not affect PI3K or AKT
ERK phosphorylation (Western blot) [4]: did not show a significant inhibitory effect
MHCC97-H cells' subcutaneous growth ([1]; compound 4 alone at 1 mg/kg): without significantly affecting
activation of mTOR in vivo ([1]; compound 4 at 1 mg/kg): significantly inhibited the activation of mTOR

Structure (SMILES): CC(C)(C)c1nc(-c2cccc(NS(=O)(=O)c3c(F)cccc3F)c2F)c(-c2ccnc(N)n2)s1 [GSK2118436]
ERK phosphorylation (Western blot) [4]: significantly inhibited ERK phosphorylation

Structure (SMILES): O=c1cc(N2CCOCC2)oc2c(-c3ccccc3)cccc12 [LY294002]
phosphorylation of P70S6K1 (Western blot) [2]: significantly inhibited
phosphorylation of AKT (Western blot) [3]: significantly inhibited

Tumor Volumes IC50 Values, Solvent control [1]: 0.70 ± 0.25 mg/kg
Tumor Weights IC50 Values, Solvent control [1]: 0.78 ± 0.58 mg/kg
Tumor Volumes IC50 Values, Compound 4 [1]: 0.10 ± 0.05 mg/kg
Tumor Weights IC50 Values, Compound 4 [1]: 0.10 ± 0.01 mg/kg
Structure (SMILES): COc1cc2nccc(Oc3ccc(NC(=O)NC4CC4)c(Cl)c3)c2cc1C(N)=O [Lenvatinib]

Tumor Volumes IC50 Values, Solvent control [1]: 0.92 ± 0.48 mg/kg
Tumor Weights IC50 Values, Solvent control [1]: 1.22 ± 0.72 mg/kg
Tumor Volumes IC50 Values, Compound 4 [1]: 0.43 ± 0.10 mg/kg
Tumor Weights IC50 Values, Compound 4 [1]: 0.55 ± 0.10 mg/kg
Structure (SMILES): CNC(=O)c1cc(Oc2ccc(NC(=O)Nc3ccc(Cl)c(C(F)(F)F)c3)c(F)c2)ccn1 [Regorafenib]

Structure (SMILES): CNC(=O)c1cc(Oc2ccc(NC(=O)Nc3ccc(Cl)c(C(F)(F)F)c3)cc2)ccn1 [Sorafenib]
Tumor Volumes IC50 Values, Solvent control [1]: 1.30 ± 0.48 mg/kg
Tumor Weights IC50 Values, Solvent control [1]: 1.57 ± 0.41 mg/kg
Tumor Volumes IC50 Values, Compound 4 [1]: 0.17 ± 0.03 mg/kg
Tumor Weights IC50 Values, Compound 4 [1]: 0.15 ± 0.04 mg/kg
OS (overall survival), median ([6]; mTOR mRNA High (n = 40)): 10.0 M
TTP (time to progress), median ([6]; mTOR mRNA High (n = 40)): 8.0 M
OS (overall survival), median ([6]; mTOR mRNA Low (n = 12)): 16.0 M
TTP (time to progress), median ([6]; mTOR mRNA Low (n = 12)): 12.0 M

Structure (SMILES): CO[C@H]1C[C@@H]2CC[C@@H](C)[C@@](O)(O2)C(=O)C(=O)N2CCCC[C@H]2C(=O)O[C@H]([C@H](C)C[C@@H]2CC[C@@H](OCCO)[C@H](OC)C2)CC(=O)[C@H](C)/C=C(\C)[C@@H](O)[C@@H](OC)C(=O)[C@H](C)C[C@H](C)/C=C/C=C/C=C/1C [everolimus]
logP [7]: > 6

Structure (SMILES): CO[C@H]1C[C@@H]2CC[C@@H](C)[C@@](O)(O2)C(=O)C(=O)N2CCCC[C@H]2C(=O)O[C@H]([C@H](C)C[C@@H]2CC[C@@H](O)[C@H](OC)C2)CC(=O)[C@H](C)/C=C(\C)[C@@H](O)[C@@H](OC)C(=O)[C@H](C)C[C@H](C)/C=C/C=C/C=C/1C [rapamycin]
logP [7]: > 6
